Measurements published in ChEMBL document CHEMBL1126292, “Selective beta 3-adrenergic agonists of brown adipose tissue and thermogenesis. 2. [4-[2-[(2-Hydroxy-3-phenoxypropyl)amino]ethoxy]phenoxy]acetamides” (J Med Chem, 1992).
In brackets after ≈: the same amount, converted by molar mass.

How the values were obtained:
[1] = molecular target: Beta-3 adrenergic receptor (Rattus norvegicus) (UniProt P26255); assay: Stimulation of GDP binding against beta-3 adrenergic receptor in brown adipose tissue (BAT) mitochondria of rats after peroral administration (Dose necessary to produce 50% of the isoprenaline effect).
[2] = tested on: Rattus norvegicus; assay: Ratio of the dose (D500, peroral administration) elevating the rat heart rate to 500 bpm and GDP ED50.; type: functional
[3] = Aqueous solubility at a pH 7; type: physicochemical; details: read-out: S
In short: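 Aqueous solubility was measured on the hydrochloride salts in aqueous buffer of 0.15 M sodium chloride and 0.01 M sodium dihydrogen phosphate at pH 7. Values are given in mg mL⁻¹.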

[4] = molecular target: Beta-3 adrenergic receptor (Rattus norvegicus) (UniProt P26255); assay: Dose of the compound (peroral administration) to […] GDP binding against Beta-3 adrenergic receptor in brown adipose tissue(BAT mitochondria) of rats. [Dose necessary to produce 50% of the isoprenaline effect]
[5] = Partition coefficient (logP); type: physicochemical; details: octanol/water
In short: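 log P is the octanol–water partition coefficient.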

Chain of Beta-3 adrenergic receptor (Rattus norvegicus) (P26255 whole entry): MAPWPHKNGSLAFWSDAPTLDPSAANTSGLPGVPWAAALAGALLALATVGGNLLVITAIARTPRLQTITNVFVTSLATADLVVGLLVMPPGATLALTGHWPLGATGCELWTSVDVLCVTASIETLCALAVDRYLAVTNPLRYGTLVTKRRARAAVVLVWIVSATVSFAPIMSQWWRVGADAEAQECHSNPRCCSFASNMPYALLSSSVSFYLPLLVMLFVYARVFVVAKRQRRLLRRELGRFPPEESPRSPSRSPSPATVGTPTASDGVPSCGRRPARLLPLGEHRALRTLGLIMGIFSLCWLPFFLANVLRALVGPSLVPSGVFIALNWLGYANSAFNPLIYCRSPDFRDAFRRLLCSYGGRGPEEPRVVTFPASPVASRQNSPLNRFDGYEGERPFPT

| Compound | GDP ED50 [1] [mg/kg] | Selectivity index [2] | solubility [3] [µg/mL] | GDP ED50 [4] [mg/kg] | logP [5] |
| --- | --- | --- | --- | --- | --- |
| NC(=O)CNC(=O)COc1ccc(OCCNCC(O)COc2ccccc2)cc1 (centres undefined) | 1.18 | >50 | – | – | – |
| O=C(COc1ccc(OCCNCC(O)COc2ccccc2)cc1)NCc1ccc(Cl)cc1 (centres undefined) | 0.92 | >50 | – | – | – |
| CCCCNC(=O)COc1ccc(OCCNCC(O)COc2ccccc2)cc1 (centres undefined) | 1.5 | >100 | – | – | – |
| O=C(COc1ccc(OCCNCC(O)COc2ccccc2)cc1)Nc1ccccc1 (centres undefined) | 1.38 | – | – | – | – |
| O=C(COc1ccc(OCCNCC(O)COc2ccccc2)cc1)N1CCCO1 (centres undefined) | 0.49 | – | – | – | – |
| CNC(=O)COc1ccc(OCCNC[C@H](O)COc2ccccc2)cc1 | 0.57 | >100 | – | – | – |
| COCC(C)NC(=O)COc1ccc(OCCNCC(O)COc2ccccc2)cc1 (centres undefined) | 3.88 | – | – | – | – |
| CN(Cc1ccccc1)C(=O)COc1ccc(OCCNCC(O)COc2ccccc2)cc1 (centres undefined) | 8.6 | – | – | – | – |
| O=C(COc1ccc(OCCNCC(O)COc2ccccc2)cc1)NCc1cccs1 (centres undefined) | 0.69 | – | – | – | – |
| O=C(COc1ccc(OCCNCC(O)COc2ccccc2)cc1)NC1CC1 (centres undefined) | 0.79 | >50 | – | – | – |
| CCCNC(=O)COc1ccc(OCCNCC(O)COc2ccccc2)cc1 (centres undefined) | – | >100 | 600 (≈ 1490 µM) | 0.2 | 2.4 |
| O=C(COc1ccc(OCCNCC(O)COc2ccccc2)cc1)N1CCc2ccccc2C1 (centres undefined) | 0.44 | >100 | – | – | – |
| NC(=O)COc1ccc(OCCNCC(O)COc2ccccc2F)cc1 (centres undefined) | 2.24 | >10 | – | – | – |
| O=C(COc1ccc(OCCNCC(O)COc2ccccc2)cc1)NC1CCCC1 (centres undefined) | 3.1 | >10 | – | – | – |
| O=C(COc1ccc(OCCNCC(O)COc2ccccc2)cc1)NCc1ccco1 (centres undefined) | 1.53 | – | – | – | – |
| COCCNC(=O)COc1ccc(OCCNC[C@H](O)COc2ccc(O)cc2)cc1 | 4.16 | – | – | – | – |
| COCCNC(=O)COc1ccc(OCCNC[C@H](O)COc2ccccc2)cc1 | 0.34 | >100 | – | – | – |
| CNC(=O)COc1ccc(OCC(C)NCC(O)COc2ccccc2)cc1 (centres undefined) | 0.25 | >10 | – | – | – |
| CN(C)C(=O)COc1ccc(OCCNCC(O)COc2ccccc2)cc1 (centres undefined) | 1.4 | >50 | – | – | – |
| CCNC(=O)COc1ccc(OCCNCC(O)COc2ccccc2)cc1 (centres undefined) | 0.5 | >100 | – | – | – |
| CC(C)CNC(=O)COc1ccc(OCCNCC(O)COc2ccccc2)cc1 (centres undefined) | 3.2 | – | – | – | – |
| O=C(COc1ccc(OCCNCC(O)COc2ccccc2)cc1)NCCOc1ccccc1 (centres undefined) | 0.72 | >100 | – | – | – |
| O=C(COc1ccc(OCCNCC(O)COc2ccccc2)cc1)N1CCCCC1 (centres undefined) | 0.4 | >100 | 2000 (≈ 4670 µM) | – | 2.6 |
| O=C(COc1ccc(OCCNCC(O)COc2ccccc2)cc1)N1Cc2ccccc2C1 (centres undefined) | 1.3 | – | – | – | – |
| O=C(COc1ccc(OCCNCC(O)COc2ccccc2)cc1)NCCO (centres undefined) | 0.67 | >100 | – | – | – |

| Compound | GDP ED50 [1] [mg/kg] | Selectivity index [2] | solubility [3] [µg/mL] | GDP ED50 [4] [mg/kg] | logP [5] |
| --- | --- | --- | --- | --- | --- |
| O=C(COc1ccc(OCCNCC(O)COc2ccccc2)cc1)NCCc1ccccc1 (centres undefined) | 1.23 | >50 | – | – | – |
| CC(CO)NC(=O)COc1ccc(OCCNCC(O)COc2ccccc2)cc1.O (centres undefined) | 0.85 | >50 | – | – | – |
| COCCCNC(=O)COc1ccc(OCCNCC(O)COc2ccccc2)cc1 (centres undefined) | 0.83 | >100 | – | – | – |
| CC(C)NC(=O)COc1ccc(OCCNCC(O)COc2ccccc2)cc1 (centres undefined) | 0.4 | >100 | 900 (≈ 2240 µM) | – | 2.4 |
| O=C(COc1ccc(OCCNCC(O)COc2ccccc2)cc1)NCCCO (centres undefined) | 0.47 | >100 | 36000 (≈ 86000 µM) | – | 0.5 |
| O=C(COc1ccc(OCCNC[C@H](O)COc2ccccc2)cc1)NCCO | 0.77 | >50 | – | – | – |
| CNC(=O)COc1ccc(OCCNCC(O)COc2ccccc2)cc1 (centres undefined) | 1.2 | >50 | – | – | – |
| O=C(COc1ccc(OCCNCC(O)COc2ccccc2)cc1)NCc1ccc(Cl)cc1Cl (centres undefined) | 2.77 | – | – | – | – |
| CCC(C)NC(=O)COc1ccc(OCCNCC(O)COc2ccccc2)cc1 (centres undefined) | 1.7 | – | – | – | – |
| O=C(COc1ccc(OCCNCC(O)COc2ccccc2)cc1)N1CCOCC1 (centres undefined) | 0.54 | >100 | – | – | – |
| COCCNC(=O)COc1ccc(OCCNCC(O)COc2ccccc2)cc1 (centres undefined) | 0.24 | >100 | 11000 (≈ 26300 µM) | – | 1.7 |
| O=C(COc1ccc(OCCNCC(O)COc2ccccc2)cc1)NOCc1ccccc1 (centres undefined) | 0.48 | – | – | – | – |
| O=C(COc1ccc(OCCNCC(O)COc2ccccc2)cc1)NO (centres undefined) | 0.5 | >100 | – | – | – |
| NNC(=O)COc1ccc(OCCNCC(O)COc2ccccc2)cc1 (centres undefined) | 1.15 | – | – | – | – |
| O=C(COc1ccc(OCCNCC(O)COc2ccccc2)cc1)N1CCCC1 (centres undefined) | 1.8 | >50 | – | – | – |
| COCCNC(=O)COc1ccc(OCCNC[C@@H](O)COc2ccccc2)cc1 | 69.9 | – | – | – | – |
| CNC(=O)COc1cccc(OCCNCC(O)COc2ccccc2)c1 (centres undefined) | 0.31 | 74 | – | – | – |
| C=CCNC(=O)COc1ccc(OCCNCC(O)COc2ccccc2)cc1 (centres undefined) | 0.64 | >100 | – | – | – |
| C=CCNC(=O)COc1ccc(OCC(C)NCC(O)COc2ccccc2)cc1 (centres undefined) | 1.03 | >20 | – | – | – |
| NC(=O)COc1ccc(OCCNCC(O)COc2ccccc2)cc1 (centres undefined) | 0.3 | >100 | 400 (≈ 1110 µM) | – | 1.1 |
| CNC(=O)COc1ccc(OCCNCC(O)COc2ccccc2F)cc1 (centres undefined) | 1.1 | >50 | – | – | – |
| CCN(CC)C(=O)COc1ccc(OCCNCC(O)COc2ccccc2)cc1 (centres undefined) | 1.16 | 33 | – | – | – |
| O=C(COc1ccc(OCCNCC(O)COc2ccccc2F)cc1)N1CCCCC1 (centres undefined) | 7.9 | – | – | – | – |
| O=C(COc1ccc(OCCNCC(O)COc2ccccc2)cc1)NCc1ccccc1 (centres undefined) | 0.25 | >100 | 40 (≈ 88.8 µM) | – | 3.2 |
| CC(NC(=O)COc1ccc(OCCNCC(O)COc2ccccc2)cc1)c1ccccc1 (centres undefined) | 0.96 | >10 | – | – | – |
